Experimental data pooled from the literature.
Protocols differ between the studies behind these lines.
CDK17: Cyclin-dependent kinase 17 (CDK17, Homo sapiens, UniProt Q00537)
CDK17 with cyclin Y: Cyclin-dependent kinase 17, with cyclin Y (CDK17, Homo sapiens, UniProt Q00537)

| Compound | target | read-out | mode | method | concentration | endpoint | result |
| --- | --- | --- | --- | --- | --- | --- | --- |
| Cc1cc(O)c(-c2ccc([C@@H](C)CN(C)C)cc2)c2c1[nH]c(=O)c1sccc12 | CDK17 | enzyme activity | inhibitor | – | 0.1 µM | inhibition | 2.42% |
| CCCCC(=O)Nc1ccc(-c2ccc3ncn(CCC)c(=O)c3c2)cn1 | CDK17 | binding | – | competition with immobilised ligand | 0.5 µM | remaining binding | 100% |
| COc1ccc2oc(-c3ccc4nc(N)oc4c3)c/c(=N\c3ccccc3NC(=O)CCN)c2c1 | CDK17 with cyclin Y | binding | – | – | 1 µM | remaining binding | 100% |
| CC(C)S(=O)(=O)c1ccc2nccc(Nc3ccc4sc(C5CCCC5)nc4c3)c2c1 | CDK17 with cyclin Y | enzyme activity | inhibitor | – | 1 µM | activity vs control | 111% |
| C[C@H]1CC[C@H](n2c3cnccc3c3cnc(Nc4ccc5c(n4)CCN(C(=O)CO)C5)nc32)CC1 | CDK17 | binding | – | competition with immobilised ligand | 1 µM | remaining binding | 24% |
| CC#CC(=O)N1CCC[C@H]1c1nc(-c2ccc(C(=O)Nc3ccccn3)cc2)c2c(N)nccn12 | CDK17 | enzyme activity | inhibitor | – | 1 µM | inhibition | 0% |
| Cc1ccc(NC(=O)c2ccnc(C(F)(F)F)c2)cc1-c1cc(OCCO)nc(N2CCOCC2)c1 | CDK17 | binding | – | competition with immobilised ligand | 1 µM | remaining binding | 98% |
| CO[C@@H]1[C@H](N(C)C(=O)c2ccccc2)C[C@H]2O[C@]1(C)n1c3ccccc3c3c4c(c5c6ccccc6n2c5c31)C(=O)NC4 | CDK17 | enzyme activity | inhibitor | – | 1 µM | inhibition | 0% |
